CFTR F508del cor – correctors of CFTR F508del function in bronchial epithelial cells; CFBE cells, YFP halide quenching; stimulated with forskolin plus potentiator P3; % fluorescence drop versus neutral controls; activity (quench increase), % at 7.58 µM; actives 0.36% (n = 350,000); AID 720511;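 active means mean added fluorescence quench of at least 8% versus neutral control, with both replicates also reaching 8%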;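 further: cells transiently co-express mutant CFTR-F508del with the halide-sensitive YFP; corrector assay measuring rescue of mutant channel to the surface after 24 h compound exposure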
Cneo AK release – causes C. neoformans cell lysis; AID 651654; actives 0.2% (n = 360,000); adenylate kinase release luminescence, 4 h; normalised: neutral wells 0, clomiphene wells 100; lysis activity, % at 15 µM;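 active means mean lysis activity across replicates of at least 80%, whatever share of replicates individually reach that level; inactive means mean lysis activity below 80%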
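Material: C. neoformans cells; Schedule: 4 h static compound exposure, 37 °C, read 1 h post-reagent; Measured by: adenylate kinase release luminescence; Read-out: signal increase indicating cell lysis; Controls: Clomiphene as positive lysis control.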
CaV13 ICDI inh – Disruptors of the CACNA1D IQ motif to Ca2+-dependent inactivation inhibitor domain association, primary screening, Förster resonance energy transfer in intact living …; HEK cells, CFP/YFP FRET ICDI-IQ, plate reader, 10 min; percent FRET-ratio fall versus neutral wells; inhibition, % at 12.3 µM; actives 0.098% (n = 340,000); AID 743397;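 active means mean replicate inhibition of at least 30% and at least 1% of replicates passing that level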;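 further: 0% = median of the neutral control wells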
Ecoli rRNA inh – selective bacterial rRNA inhibition in E. coli; GFP signal change (wild-type ribosome), % (test concentration not listed); E. coli WT GFP vs humanized-ribosome RFP mutants, fluorescence, 24 h; stronger effect = lower value; DMSO median 0, no signal -100; actives 1.6% (n = 350,000); AID 720706;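 active means significant combined selectivity score with lowered wild-type GFP, culture density cut under 30%, mutant RFP and density less affected; inactive means any of these conditions unmet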
* = called active by the depositor; . = no result given; + = active, no number. Most compounds without a hit are left out; they make up all but 1.7% or so of the library.

SMILES | CFTR F508del cor | Cneo AK release | CaV13 ICDI inh | Ecoli rRNA inh
C[C@@H]1CN([C@H](C)CO)C(=O)c2cc(C#Cc3ccccc3)cnc2O[C@H]1CN(C)C(=O)C1CC1 | -0.9 | -4.2 | . | -2.1
Cn1c(=O)c(C#N)c(-c2ccc(F)cc2)c2cc(C(=O)c3cc(Cl)cc(Cl)c3O)cnc21 | 3.3 | -2.0 | -4.8 | -28.0*
C[C@@H]1CCCCO[C@@H](CN(C)S(=O)(=O)c2ccc(Cl)cc2)[C@H](C)CN([C@@H](C)CO)C(=O)c2cc(NS(C)(=O)=O)ccc2O1 | 0.9 | 2.1 | . | -1.2
CC(=O)NNC(=O)CSc1nnc(-c2ccccc2)c(-c2ccccc2)n1 | 4.0 | 92.5* | -20.9 | 10.0
NNc1nc(-c2ccccc2)c2cc(Br)ccc2n1 | 3.0 | -4.2 | -17.9 | -12.1
CCN(C(=O)CSc1nc2ccccc2c(=O)n1-c1ccccc1F)C1CCS(=O)(=O)C1 (stereo not drawn) | 10.9* | -0.1 | -6.9 | 4.5
CC(C)NC(=O)N(C)C[C@@H]1Oc2ccc(NC(=O)Nc3ccccc3)cc2CC(=O)N([C@H](C)CO)C[C@@H]1C | 0.5 | -3.0 | . | 3.6
COc1ccc(CCNC(=O)c2cc3c(=O)n4ccccc4nc3n(C3CCCCC3)c2=N)cc1OC | 5.2 | 0.5 | -1.4 | -19.5*
Cc1nc2c(sc3nc4c(cc32)COC(C)(C)C4)c(=O)n1CC(=O)NCc1ccco1 | 12.6* | -7.1 | -7.7 | 7.0
COc1ccc(C=NNC(=O)c2ccccc2NS(=O)(=O)c2cccs2)cc1O | 0.2 | -1.5 | -16.5 | -26.4*
CC(=O)N(C)C[C@H]1Oc2cc(C#Cc3ccc(F)cc3)ccc2S(=O)(=O)N([C@H](C)CO)C[C@H]1C | 2.2 | -4.5 | . | -16.1
CC(C)NC(=O)N(C)C[C@@H]1Oc2ncc(-c3cccc(C#N)c3)cc2C(=O)N([C@@H](C)CO)C[C@@H]1C | . | . | . | -0.9
Cc1c(CCOC(=O)C23CC4CC(CC(C)(C4)C2)C3)sc[n+]1Cc1ccccc1 | . | -2.7 | -8.9 | .
Cc1cc(C)nc(NC(=O)/C=C/c2cccs2)c1 | 4.7 | -1.7 | -8.2 | -26.6*
CNS(=O)(=O)c1cccc(C(=O)OCC(=O)c2c(N)n(Cc3ccccc3)c(=O)n(C)c2=O)c1 | 0.0 | -1.1 | -3.4 | -26.0*
COc1cccc(N2C(=O)C3C(C2=O)C3(c2ccccc2)c2ccccc2)c1 (stereo not drawn) | 1.3 | 0.6 | -4.5 | -33.0*
COc1ccc(CN(C)C[C@@H]2Oc3ccc(NS(C)(=O)=O)cc3CC(=O)N([C@@H](C)CO)C[C@H]2C)cc1 | -3.2 | 1.8 | . | 0.2
CC(C)NC(=O)Nc1cccc2c1O[C@H](CN(C)C)[C@H](C)CN([C@@H](C)CO)C2=O | 1.7 | 92.5* | . | 3.2
COc1ccc(C(=O)C2CCCN(C(=O)c3noc4c3CCCC4)C2)c(C)c1 (stereo not drawn) | -3.0 | -0.9 | 1.3 | -15.2
Cc1ccc(NC(=O)CN2CCN(Cc3ccccc3)CC2)c(Br)c1 | 1.4 | 1.3 | -4.3 | -22.8*
CCOc1ccc(CNC(=S)NCc2ccc(OCC)cc2)cc1 | -0.8 | . | -3.7 | 13.9
CC(=O)Nc1ccc(/C=N/Nc2nc3ccccc3[nH]2)cc1 | 1.1 | . | -3.4 | -21.3*
C[C@H](CO)N1C[C@H](C)[C@@H](CN(C)S(=O)(=O)c2ccc(Cl)cc2)Oc2ccc(NC(=O)C3CCCCC3)cc2CC1=O | -0.3 | 70.4 | . | 0.1
COc1ccc(S(=O)(=O)Nc2ccc3c(c2)CC(=O)N([C@H](C)CO)C[C@@H](C)[C@H](CN(C)C(=O)Nc2ccc(F)cc2)O3)cc1 | 0.3 | 2.0 | . | -1.2
O=C(C[C@H]1C=C[C@@H](NC(=O)c2ccncc2)[C@H](CO)O1)NCC1CCCCC1 | -1.8 | -4.6 | . | 1.7
SMILES | CFTR F508del cor | Cneo AK release | CaV13 ICDI inh | Ecoli rRNA inh
COc1cccc(S(=O)(=O)N[C@H]2C=C[C@@H](CC(=O)NCc3ccc(Cl)cc3)O[C@H]2CO)c1 | 3.7 | 15.5 | . | -4.7
O=Cc1cn(CCOc2ccccc2F)c2ccccc12 | . | -8.4 | -1.4 | -42.0*
CC(=O)c1ccc(NC(=O)c2cc(Cl)sc2Cl)cc1 | . | . | -15.7 | -30.4*
Cc1ccc(OCCn2c(=S)[nH]c3c(N)ncnc32)cc1 | 4.5 | -1.9 | -3.2 | -37.2*
CN(C)CCN(C(=O)c1cc(Cl)sc1Cl)c1nc2ccc(F)cc2s1 | -0.9 | 1.4 | -5.4 | -2.1
COC(=O)N/N=C/c1cccs1 | 0.0 | . | -4.1 | 13.4
O=C(C[C@H]1C[C@H]2c3cc(NC(=O)c4cccnc4)ccc3O[C@H]2[C@@H](CO)O1)NC1CCCCC1 | -3.2 | 11.1 | . | 11.2
O=C(O)C1=C[C@@H](c2ccc3c(c2)Cc2ccccc2-3)C[C@@H](OCc2ccc(CO)cc2)O1 | -2.3 | -0.9 | . | .
O=C(Cc1cccc(NC(=O)C2CCN(C(=O)CCc3ccccc3)CC2)c1)Nc1cccc(C(=O)N2CCCCC2)c1 | -2.5 | 1.3 | -3.3 | -7.2
COc1cccc(C2C(C(=O)c3cc4cccc(OC)c4o3)=C(O)C(=O)N2c2cc(C)on2)c1OC (stereo not drawn) | . | 3.5 | -4.6 | .
COc1ccc(C(=O)Oc2ccc(/C=N/O)cc2)cc1 | . | . | -5.8 | -26.3*
COc1ccc(C(=O)C2CCCN(C(=O)c3noc4c3CCCC4)C2)cc1F (stereo not drawn) | 2.2 | -0.1 | -6.3 | -25.3*
CCOC(=O)N1CCN(Cc2nc3cc(NC(=O)CC)ccc3n2C)CC1 | -0.3 | -1.5 | -3.8 | 14.5
CC(=O)Nc1ccc2nc(NC(=O)C(Cl)(Cl)Cl)sc2c1 | -0.9 | . | -4.2 | -37.1*
C[C@@H]1CN([C@H](C)CO)C(=O)c2cc(NC(=O)Nc3ccccc3)ccc2O[C@@H](C)CCCCO[C@@H]1CN(C)C(=O)NC1CCCCC1 | -3.6 | 1.6 | . | 0.5
C/C(N)=C(/C#N)C(=O)COC(=O)c1cc2c(s1)CCC(C)C2 (stereo not drawn) | 0.0 | . | -6.4 | -28.5*
CCOc1cc(/C=N/Nc2ccc(S(=O)(=O)Nc3ccccc3C(=O)O)cc2[N+](=O)[O-])cc(Cl)c1O | -0.7 | 0.7 | -3.8 | -8.1*
Cc1nc(-c2cccc(NC(=O)c3cccc(S(=O)(=O)N4CCCC4)c3)c2)cs1 | 1.5 | 1.3 | -14.3 | -29.4*
CCn1c(-c2sc(-c3ccccc3)nc2C)n[nH]c1=S | 2.8 | . | -5.0 | -29.8*
C[C@H](CO)N1C[C@H](C)[C@@H](CN(C)C(=O)c2ccc(F)cc2)Oc2ncc(-c3ccc(F)cc3)cc2C1=O | 0.3 | 7.7 | . | -3.4
CC(C)[C@@H]1COCn2nncc2CC[C@H](Cc2ccccc2)C(=O)N1 | . | 4.4 | . | 4.1
CCCNC(=O)N[C@@H]1CC[C@H](CC(=O)N2CCN(C)CC2)O[C@@H]1CO | -1.9 | -2.1 | . | -1.3
CCOC(=O)N1CCC(N2C(=O)c3cc(C(=O)NC4CCCCC4)ccc3C2O)CC1 (stereo not drawn) | -1.1 | -6.7 | 38.0* | 2.9
COc1ccc(CCN=C(N)NS(=O)(=O)c2ccc(OC)cc2)cc1 | . | -3.9 | -18.6 | .
COc1ccc2c3c([nH]c2c1)[C@@H](CO)N(C(=O)Nc1ccccc1F)CC31CN(C(=O)C2CC2)C1 | . | . | . | -0.4
Cc1[nH]c(=O)c(C(=O)/C=C/c2ccccc2F)c2c1CCCC2 | -10.6 | -3.5 | -7.3 | -18.4*
COc1ccc(Cl)cc1/C=N/NC(=O)c1c(-c2ccccc2)noc1C | -0.9 | 2.3 | -3.1 | -16.6*

Compound activity deposited in PubChem BioAssay by Broad Institute.
